Measured values reported in ChEMBL document CHEMBL4304739, “Discovery of 3-(Indol-5-yl)-indazole Derivatives as Novel Myeloid Differentiation Protein 2/Toll-like Receptor 4 Antagonists for Treatment of Acute Lung Injury” (J Med Chem, 2019).
Activity calls are given as the source filed them. The calls are words filed in the database; no cut-off is given here.

Experiments:
Peritoneal macrophage = test: Cytotoxicity against ICR mouse peritoneal macrophages assessed as reduction in cell viability at 10 uM measured after 24 hrs by MTT assay; format: cell-based
Outline: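 Peritoneal macrophages from ICR mice, 2.0×10^4 cells/well in DMEM with 10% FBS. Cells exposed to compound for 24 h, then MTT (5 mg/ml in 0.9% NaCl) added for 4 h at 37 °C in 5% CO2. Absorbance read at 490 nm; final DMSO 0.1%.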

[1] = molecular target: T1, Toll-like receptor 4/Ly96 (Mus musculus, UniProt Q9JHF9+Q9QUK6); test: Inhibition of MD2-TLR4 protein-protein interaction in ICR mouse peritoneal macrophages assessed as reduction in LPS-induced IL-6 production preincubated for 2 hrs followed by LPS-stimulation and measured after 22 hrs by ELISA
T1 sequence (Q9QUK6 whole entry): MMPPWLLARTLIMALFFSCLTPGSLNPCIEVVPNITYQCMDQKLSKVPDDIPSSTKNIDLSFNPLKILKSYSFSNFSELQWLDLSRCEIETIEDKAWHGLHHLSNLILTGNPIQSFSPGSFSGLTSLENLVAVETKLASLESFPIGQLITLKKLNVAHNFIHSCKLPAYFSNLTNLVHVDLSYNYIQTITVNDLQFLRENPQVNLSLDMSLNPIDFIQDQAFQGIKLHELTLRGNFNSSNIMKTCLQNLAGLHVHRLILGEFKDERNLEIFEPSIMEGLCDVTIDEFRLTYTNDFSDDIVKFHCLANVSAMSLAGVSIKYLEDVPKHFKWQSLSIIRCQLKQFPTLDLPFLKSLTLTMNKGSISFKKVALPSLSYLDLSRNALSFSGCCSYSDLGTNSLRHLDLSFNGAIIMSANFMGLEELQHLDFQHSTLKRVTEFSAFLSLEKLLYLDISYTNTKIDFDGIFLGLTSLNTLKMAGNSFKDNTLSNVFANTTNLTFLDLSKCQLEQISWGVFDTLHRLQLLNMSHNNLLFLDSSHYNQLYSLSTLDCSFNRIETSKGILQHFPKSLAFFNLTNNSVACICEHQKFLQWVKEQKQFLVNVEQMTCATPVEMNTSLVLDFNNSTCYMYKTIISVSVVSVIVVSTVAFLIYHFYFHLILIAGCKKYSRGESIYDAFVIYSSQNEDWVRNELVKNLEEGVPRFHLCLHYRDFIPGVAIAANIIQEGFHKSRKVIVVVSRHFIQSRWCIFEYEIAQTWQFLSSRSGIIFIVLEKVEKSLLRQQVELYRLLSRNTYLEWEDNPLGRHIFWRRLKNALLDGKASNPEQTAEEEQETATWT
T1 sequence (Q9JHF9 whole entry): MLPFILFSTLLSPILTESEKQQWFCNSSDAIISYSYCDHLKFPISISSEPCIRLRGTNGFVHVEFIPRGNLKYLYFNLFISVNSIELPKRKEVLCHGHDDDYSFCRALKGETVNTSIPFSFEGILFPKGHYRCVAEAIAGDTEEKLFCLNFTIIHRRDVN

[2] = molecular target: T1, Toll-like receptor 4/Ly96; test: Inhibition of MD2-TLR4 protein-protein interaction in ICR mouse peritoneal macrophages assessed as reduction in LPS-induced TNFalpha production preincubated for 2 hrs followed by LPS-stimulation and measured after 22 hrs by ELISA
Mus musculus [3] = test: Antiinflammatory activity in LPS-induced C57BL/6 mouse model of acute lung injury assessed as reduction in lung injury score at 10 mg/kg, iv pretreated for 15 mins followed by LPS stimulation and measured after 6 hrs; format: functional, organism-based
Outline: (§1)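 Male C57BL/6 mice (18−22 g; n=8 per group). Compound in 0.1% CMC-Na given by tail vein injection 15 min before intraperitoneal LPS (20 mg/kg); controls received saline. Mice were sacrificed 6 h after LPS, and serum and lung tissue were collected.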

Mus musculus [4] = test: Antiinflammatory activity in LPS-induced C57BL/6 mouse model of acute lung injury assessed as reduction in F4/80 positive macrophage at 10 mg/kg, iv pretreated for 15 mins followed by LPS stimulation and measured after 6 hrs by ABC/hematoxylin staining-based immunohistochemistry analysis; format: functional, organism-based; outline: as §1

Compound	Activity (Peritoneal macrophage)	other results
Cc1cccc(C(=O)Nc2ccc3[nH]nc(-c4ccc5c(ccn5CCO)c4)c3c2)n1	Non-Toxic	–
O=C(/C=C/c1ccccc1)Nc1ccc2[nH]nc(-c3ccc4c(ccn4CCO)c3)c2c1	Non-Toxic	–
O=C(Nc1ccc2[nH]nc(-c3ccc4c(ccn4CCO)c3)c2c1)c1ccc(F)cc1	Non-Toxic	–
COc1cc(OC)cc(C(=O)Nc2ccc3[nH]nc(-c4ccc5c(ccn5CCO)c4)c3c2)c1	Non-Toxic	–
O=C(Nc1ccc2c(c1)c(-c1ccc3[nH]ccc3c1)nn2Cc1ccccc1)c1c(Cl)cccc1Cl	Non-Toxic	–
O=C(Nc1ccc2[nH]nc(-c3ccc4c(ccn4CCO)c3)c2c1)c1ccc(Cl)cc1	Non-Toxic	–
O=C(Nc1ccc2[nH]nc(-c3ccc4c(ccn4CCO)c3)c2c1)c1ccccn1	Non-Toxic	–
CC(=O)Nc1ccc2[nH]nc(-c3ccc4c(ccn4CCO)c3)c2c1	Non-Toxic	–
O=[N+]([O-])c1ccc2[nH]nc(-c3ccc4c(ccn4CCO)c3)c2c1	Non-Toxic	IC50 [1]: 0.84 µM; IC50 [2]: 6.99 µM
CCC(=O)Nc1ccc2[nH]nc(-c3ccc4c(ccn4CCO)c3)c2c1	Non-Toxic	–
O=C(Nc1ccc2[nH]nc(-c3ccc4c(ccn4CCO)c3)c2c1)c1cccc(Cl)c1	Non-Toxic	–
O=C(Nc1ccc2[nH]nc(-c3ccc4c(ccn4CCO)c3)c2c1)c1c(Cl)cccc1Cl	Non-Toxic	IC50 [1]: 0.73 µM; IC50 [2]: 6.31 µM
Nc1ccc2[nH]nc(-c3ccc4c(ccn4CCO)c3)c2c1	Non-Toxic	–
Cc1cccc(C(=O)Nc2ccc3[nH]nc(-c4ccc5c(ccn5CCO)c4)c3c2)c1	Non-Toxic	–
O=C(CCCl)Nc1ccc2[nH]nc(-c3ccc4c(ccn4CCO)c3)c2c1	Non-Toxic	IC50 [1]: 4.57 µM; IC50 [2]: 3.47 µM
CCCn1c(-c2c[nH]c3ncccc23)nc2ccc(N3CCN(C)CC3)nc21	–	Activity (Mus musculus [3]): Active; Activity (Mus musculus [4]): Active
